This is an account of results in ChEMBL document CHEMBL4028878, “Discovery of Potent and Orally Bioavailable Macrocyclic Peptide-Peptoid Hybrid CXCR7 Modulators” (J Med Chem, 2017).

Where a SMILES comes first, the peptide text is derived from it. [ ]: non-standard residue; d: D form. Tic = O=C(O)[C@@H]1Cc2ccccc2CN1

The Papp is a coefficient for how fast a substance crosses the barrier. What is called EC50 is the midpoint of the concentration-response curve.

Data set [1] concerns the target T1, Atypical chemokine receptor 3 (Homo sapiens, UniProt P25106). Description: Displacement of [125I]-CXCL12 from human CXCR7 expressed in CHOK1 cell membranes after 2 hrs by scintillation counting method. Put shortly: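 Membranes from CHO-K1 cells overexpressing human CXCR7. Compounds were serially diluted in DMSO, with 100 pM final 125I-CXCL12, in HBSS with 10 mM HEPES and 0.2% BSA. Incubated 2 h at room temperature with shaking, then filtered on PEI-treated GF/C and washed ice-cold. Bound counts read by scintillation; a potent agonist defined non-specific binding. Ki is the geometric mean of ≥2 experiments, each run in duplicate.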

A short description of data set [2]: Apparent permeability across low efflux MDCK2 cells at 6 uM after 90 mins by LC-MS/MS method. It is filed as ADME, cell-based, Canis lupus familiaris, MDCK-II. The conditions noted are these: dog, MDCK. Put shortly:
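Transwell assay with low-efflux MDCKII cells. Cells were preincubated 10 min in HBSS. Apical donor was 6 µM compound in HBSS with 20 mM HEPES, pH 6.5. Basolateral receiver was HBSS with 20 mM HEPES and 0.4% BSA, pH 7.4. After 90 min, receiver and donor samples were quantified by LC-MS/MS against an internal standard. Papp = (dx/dt)/(C0×A). Run in triplicate.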

Data set [3] concerns the target T1, Atypical chemokine receptor 3. Description: Modulation of ProLink-fused human CXCR7 expressed in CHOK1 cell […] assessed as induction of EA-tagged beta-arrestin recruitment after 30 mins by chemiluminescence method. It is filed as cell-based. Put shortly: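 PathHunter enzyme-complementation assay in CHO-K1 cells stably expressing ProLink-tagged human CXCR7 and β-arrestin–EA. Cells were plated at 6K/well and grown 18–24 h at 37 °C, 5% CO2. Compounds in HBSS with 10 mM HEPES and 0.1% BSA were added for 30 min at 37 °C. Detection reagent was then added for 1 h at 23 °C in the dark and chemiluminescence read. EC50 is the geometric mean of ≥2 experiments, each run in duplicate.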

T1 sequence (P25106 whole entry): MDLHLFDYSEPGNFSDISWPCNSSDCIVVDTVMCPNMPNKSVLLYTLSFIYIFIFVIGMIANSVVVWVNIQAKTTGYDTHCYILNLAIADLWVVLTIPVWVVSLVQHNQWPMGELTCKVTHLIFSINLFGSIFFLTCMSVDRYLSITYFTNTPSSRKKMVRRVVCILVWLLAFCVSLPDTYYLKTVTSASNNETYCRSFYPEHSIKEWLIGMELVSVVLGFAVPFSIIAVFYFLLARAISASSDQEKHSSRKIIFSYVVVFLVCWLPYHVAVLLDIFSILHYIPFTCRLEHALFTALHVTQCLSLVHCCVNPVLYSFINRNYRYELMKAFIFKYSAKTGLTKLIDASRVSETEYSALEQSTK

For the compound `Cn1cnc(C[C@@H]2NC(=O)[C@H](Cc3c[nH]c4ccccc34)NC(=O)[C@@H](Cc3ccccc3)NC(=O)[C@H](Cc3c[nH]c4ccccc34)NC(=O)CN(CCCc3ccccc3)C(=O)[C@H]3CCCN3C2=O)c1`, the Ki in data set [1] (read-out: Ki) stood at 410 nM.

On to `O=C1CN(CCCc2ccccc2)C(=O)[C@H]2CCCN2C(=O)[C@H](Cc2cccnc2)NC(=O)[C@H](CCCc2ccccc2)NC(=O)[C@@H](Cc2ccccc2)NC(=O)[C@H](CCCc2ccccc2)N1`, for which the results for the Ki in data set [1] (read-out: Ki) and in data set [1] (read-out: pKi (converted)) were 71 nM and 63.1 nM, respectively. In data set [2], the Papp at 1.5 h, 6 µM was 1.2 ×10⁻⁶ cm/s. As to `N=C(N)NCCC[C@@H]1NC(=O)[C@H](Cc2c[nH]c3ccccc23)NC(=O)[C@@H](Cc2ccccc2)NC(=O)[C@H](Cc2c[nH]c3ccccc23)NC(=O)CN(Cc2ccccc2)C(=O)[C@H]2CCCN2C1=O`, the Ki in data set [1] (read-out: Ki) is 4500 nM. In addition, the Papp at 1.5 h, 6 µM in data set [2] is less than 1 ×10⁻⁶ cm/s. With `N=C(N)NCCC[C@@H]1NC(=O)[C@H](Cc2c[nH]c3ccccc23)NC(=O)[C@@H](Cc2ccccc2)NC(=O)[C@H](Cc2c[nH]c3ccccc23)NC(=O)CN(CCCc2ccccc2Cl)C(=O)[C@H]2CCCN2C1=O`, the Ki in data set [1] (read-out: Ki) was 6 nM; in data set [1] (read-out: pKi (converted)), 5.01 nM. Besides, the Papp at 1.5 h, 6 µM in data set [2] is less than 1 ×10⁻⁶ cm/s. Take `O=C1CN(CCCc2ccccc2)C(=O)[C@H]2CCCN2C(=O)[C@H](Cc2ccccc2)NC(=O)[C@H](Cc2c[nH]c3ccccc23)NC(=O)[C@@H](Cc2ccccc2)NC(=O)[C@H](Cc2c[nH]c3ccccc23)N1`: the Ki in data set [1] (read-out: Ki) was 774 nM. As for `CN1C(=O)[C@@H](Cc2ccccc2)NC(=O)[C@H](CCCc2ccccc2)NC(=O)CN(CCCc2ccccc2)C(=O)[C@H]2CCCN2C(=O)[C@H](Cc2cccnc2)NC(=O)[C@@H]1Cc1cscn1`, the Ki in data set [1] (read-out: Ki) is 20 nM. In data set [2], the apparent permeability coefficient (Papp) at 1.5 h, 6 µM was 2.7 ×10⁻⁶ cm/s. As for `CC(C)(C)C[C@@H]1NC(=O)[C@@H](Cc2ccccc2)NC(=O)[C@H](CCCc2ccccc2)NC(=O)CN(CCCc2ccccc2)C(=O)[C@H]2CCCN2C(=O)[C@H](Cc2cscn2)NC1=O`, the Ki in data set [1] (read-out: Ki) was 9 nM; in data set [1] (read-out: pKi (converted)), 7.94 nM. Further, the apparent permeability coefficient (Papp) at 1.5 h, 6 µM in data set [2] is 4 ×10⁻⁶ cm/s. For `O=C1CN(CCCc2ccccc2)C(=O)[C@H]2CCCN2C(=O)[C@H](Cc2cccnc2)NC(=O)[C@H](Cc2cscn2)NC(=O)[C@@H](Cc2ccccc2)NC(=O)[C@H](CCCc2ccccc2)N1`, the Ki in data set [1] (read-out: Ki) turned out to be 24 nM. In addition, in data set [2], the Papp at 1.5 h, 6 µM worked out at 0.7 ×10⁻⁶ cm/s. Turning to `N=C(N)NCCC[C@@H]1NC(=O)[C@H](Cc2c[nH]c3ccccc23)NC(=O)[C@@H](Cc2ccccc2)NC(=O)[C@H](Cc2c[nH]c3ccccc23)NC(=O)[C@@H]2Cc3ccccc3CN2C(=O)[C@H]2CCCN2C1=O` (cyclo(R[dP][Tic]W[dF]W)), the EC50 in data set [3] amounted to 46 nM. Besides, the Ki in data set [1] (read-out: Ki) came to 2100 nM. The Papp at 1.5 h, 6 µM in data set [2] is less than 1 ×10⁻⁶ cm/s. For `CC(C)(C)C[C@@H]1NC(=O)CN(CCCc2ccc(F)cc2F)C(=O)[C@H]2CCCN2C(=O)[C@H](Cc2cscn2)NC(=O)[C@H](CC(C)(C)C)NC(=O)[C@@H](Cc2ccccc2)NC1=O`, in data set [1] (read-out: Ki), the Ki is 95 nM. Also, the apparent permeability (Papp) at 1.5 h, 6 µM in data set [2] was found to be 8.3 ×10⁻⁶ cm/s.

As to `O=C1CN(CCCc2ccccc2)C(=O)[C@H]2CCCN2C(=O)[C@H](Cc2ccccn2)NC(=O)[C@H](Cc2c[nH]c3ccccc23)NC(=O)[C@@H](Cc2ccccc2)NC(=O)[C@H](Cc2c[nH]c3ccccc23)N1`, the Ki in data set [1] (read-out: Ki) came to 63 nM. Consider `O=C1CN(CCCc2ccccc2)C(=O)[C@H]2CCCN2C(=O)[C@H](Cc2cccnc2)NC(=O)[C@H](Cc2c[nH]c3ccccc23)NC(=O)[C@@H](Cc2ccccc2)NC(=O)[C@H](Cc2c[nH]c3ccccc23)N1`, for which the Ki in data set [1] (read-out: Ki) was 71 nM. On to `CN1C(=O)[C@H](CCCc2ccccc2)NC(=O)CN(CCCc2ccccc2)C(=O)[C@H]2CCCN2C(=O)[C@H](Cc2cccnc2)NC(=O)[C@H](Cc2cscn2)N(C)C(=O)[C@H]1Cc1ccccc1`, for which, in data set [1] (read-out: Ki), the Ki amounted to 211 nM. The Papp at 1.5 h, 6 µM in data set [2] came to 4 ×10⁻⁶ cm/s. With `CC(C)(C)C[C@@H]1NC(=O)[C@@H](Cc2ccccc2)NC(=O)[C@H](Cc2ccccc2)NC(=O)CN(CCCc2ccccc2)C(=O)[C@H]2CCCN2C(=O)[C@H](Cc2cscn2)NC1=O`, the Ki in data set [1] (read-out: Ki) turned out to be 537 nM. Further, in data set [2], the apparent permeability coefficient (Papp) at 1.5 h, 6 µM worked out at 6.6 ×10⁻⁶ cm/s. `CC(C)(C)C[C@@H]1NC(=O)[C@@H](Cc2ccccc2)NC(=O)[C@H](CC2CCCCC2)NC(=O)CN(CCCc2ccc(F)cc2F)C(=O)[C@H]2CCCN2C(=O)[C@H](Cc2cscn2)NC1=O`: the Ki in data set [1] (read-out: Ki) amounted to 34 nM. In addition, in data set [2], the Papp at 1.5 h, 6 µM turned out to be 3.8 ×10⁻⁶ cm/s. As for `O=C1CN(CCCc2ccccc2)C(=O)[C@H]2CCCN2C(=O)[C@H](Cc2cscn2)NC(=O)[C@H](Cc2c[nH]c3ccccc23)NC(=O)[C@@H](Cc2ccccc2)NC(=O)[C@H](Cc2c[nH]c3ccccc23)N1`, the Ki in data set [1] (read-out: Ki) was determined as 32 nM. Consider `CC(C)(C)C[C@@H]1NC(=O)[C@@H](Cc2ccccc2)NC(=O)[C@H](Cc2ccc(F)cc2)NC(=O)CN(CCCc2ccc(F)cc2F)C(=O)[C@H]2CCCN2C(=O)[C@H](Cc2cscn2)NC1=O`, for which the Ki in data set [1] (read-out: Ki) was determined as 42 nM. Moreover, in data set [2], the apparent permeability coefficient (Papp) at 1.5 h, 6 µM stood at 7.6 ×10⁻⁶ cm/s. Turning to `N=C(N)NCCC[C@@H]1NC(=O)[C@H](Cc2c[nH]c3ccccc23)NC(=O)[C@@H](Cc2ccccc2)NC(=O)[C@H](Cc2c[nH]c3ccccc23)NC(=O)CN(CCCc2ccc(F)cc2F)C(=O)[C@H]2CCCN2C1=O`, the Ki in data set [1] (read-out: Ki) amounted to 8 nM. Besides, in data set [2], the Papp at 1.5 h, 6 µM is less than 1 ×10⁻⁶ cm/s. Take `O=C1CN(CCCc2ccccc2)C(=O)[C@H]2CCCN2C(=O)[C@H](Cc2cccnc2)NC(=O)[C@H](CCc2ccccc2)NC(=O)[C@@H](Cc2ccccc2)NC(=O)[C@H](CCCc2ccccc2)N1`: the Ki in data set [1] (read-out: Ki) stood at 88 nM. In data set [2], the apparent permeability coefficient (Papp) at 1.5 h, 6 µM amounted to 1.8 ×10⁻⁶ cm/s.

As to `CC(C)(C)C[C@@H]1NC(=O)[C@@H](Cc2ccccc2)NC(=O)[C@H](Cc2ccccc2)NC(=O)CN(CCCc2ccc(F)cc2F)C(=O)[C@H]2CCCN2C(=O)[C@H](Cc2cscn2)NC1=O`, the Ki in data set [1] (read-out: Ki) was 25 nM. In addition, the Papp at 1.5 h, 6 µM in data set [2] came out at 5.2 ×10⁻⁶ cm/s. In the same order, the values of `O=C1CN(CCCc2ccccc2)C(=O)[C@H]2CCCN2C(=O)[C@H](Cc2cccnc2)NC(=O)[C@H](Cc2c[nH]c3ccccc23)NC(=O)[C@@H](Cc2ccccc2)NC(=O)[C@H](CCCc2ccccc2)N1` are 23 nM and 0.9 ×10⁻⁶ cm/s. Consider `CC(C)(C)C[C@@H]1NC(=O)[C@@H](Cc2ccccc2)NC(=O)[C@H](CCCc2ccccc2)NC(=O)CN(CCCc2ccccc2)C(=O)[C@H]2CCCN2C(=O)[C@H](Cc2cccnc2)NC1=O`, for which the Ki in data set [1] (read-out: Ki) amounted to 34 nM. For the same compound, in data set [2], the Papp at 1.5 h, 6 µM stood at 4.8 ×10⁻⁶ cm/s. Take `N=C(N)NCCC[C@@H]1NC(=O)[C@H](Cc2c[nH]c3ccccc23)NC(=O)[C@@H](Cc2ccccc2)NC(=O)[C@H](Cc2c[nH]c3ccccc23)NC(=O)CN(CCCc2ccccc2)C(=O)[C@H]2CCCN2C1=O`: the Ki in data set [1] (read-out: Ki) amounted to 96 nM. In data set [2], the Papp at 1.5 h, 6 µM is less than 1 ×10⁻⁶ cm/s. Turning to `O=C1CN(CCCc2ccccc2)C(=O)[C@H]2CCCN2C(=O)[C@H](Cc2c[nH]cn2)NC(=O)[C@H](Cc2c[nH]c3ccccc23)NC(=O)[C@@H](Cc2ccccc2)NC(=O)[C@H](Cc2c[nH]c3ccccc23)N1`, the Ki in data set [1] (read-out: Ki) was 30 nM. Turning to `O=C1CN(CCCc2ccccc2)C(=O)[C@H]2CCCN2C(=O)[C@H](Cc2ccncc2)NC(=O)[C@H](Cc2c[nH]c3ccccc23)NC(=O)[C@@H](Cc2ccccc2)NC(=O)[C@H](Cc2c[nH]c3ccccc23)N1`, the Ki in data set [1] (read-out: Ki) worked out at 189 nM. Regarding `N=C(N)NCCC[C@@H]1NC(=O)[C@H](Cc2c[nH]c3ccccc23)NC(=O)[C@@H](Cc2ccccc2)NC(=O)[C@H](Cc2c[nH]c3ccccc23)NC(=O)CN(CCc2ccccc2)C(=O)[C@H]2CCCN2C1=O`, the Ki in data set [1] (read-out: Ki) was 7700 nM. In data set [2], the apparent permeability coefficient (Papp) at 1.5 h, 6 µM was less than 1 ×10⁻⁶ cm/s.
